Source: ChEMBL document CHEMBL4038305, “Benzoxaborole Antimalarial Agents. Part 5. Lead Optimization of Novel Amide Pyrazinyloxy Benzoxaboroles and Identification of a Preclinical Candidate” (J Med Chem, 2017)

Assays:
Plasmodium berghei [1] = experiment: Antimalarial activity against Plasmodium berghei infected in Swiss Webster mouse assessed as mouse survival rate at 1 mg/kg administered once daily via oral gavage for 4 consecutive days beginning 1 hr after infection measured on day 7 post infection relative to control; type: functional
How it was run: (§1)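 Mice given an intraperitoneal injection of P. berghei-infected erythrocytes taken from a previously infected animal. Oral dosing once daily for 4 consecutive days, starting 1 h after infection. Vehicle: polyethylene glycol 300/propylene glycol/water (weight ratio 55/25/20). Percent survival recorded daily from day 4 to day 20. Chloroquine 30 mg/kg and vehicle-only groups served as controls.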

Plasmodium berghei [2] = experiment: Antimalarial activity against Plasmodium berghei infected in Swiss Webster mouse assessed as mouse survival rate at 11 mg/kg administered once daily via oral gavage for 4 consecutive days beginning 1 hr after infection measured on day 14 post infection relative to control; type: functional; how it was run: as §1
Plasmodium berghei [3] = experiment: Antimalarial activity against Plasmodium berghei infected in Swiss Webster mouse assessed as mouse survival rate at 100 mg/kg administered once daily via oral gavage for 4 consecutive days beginning 1 hr after infection measured on day 18 post infection relative to control; type: functional; how it was run: as §1
Salmonella typhimurium [4] = experiment: Genotoxicity in Salmonella typhimurium TA1535 assessed as number of revertants per plate at 1500 ug/plate in absence of rat liver S9 fraction by Ames test (reference value: 10 +/- 3); type: toxicity; details: salmonella enterica subsp. enterica serovar typhimurium
Salmonella typhimurium [5] = experiment: Genotoxicity in Salmonella typhimurium TA100 assessed as number of revertants per plate at 150 ug/plate in presence of rat liver S9 fraction by Ames test (reference value: 141 +/- 1); type: toxicity; details: salmonella enterica subsp. enterica serovar typhimurium
Plasmodium falciparum [6] = experiment: Antimalarial activity against Plasmodium falciparum V1/S infected in human erythrocytes assessed as reduction in [3H]-hypoxanthine incorporation preincubated for 24 hrs followed by [3H]-hypoxanthine addition measured after 24 hrs by scintillation counting method; type: functional, cell-based
Salmonella typhimurium [7] = experiment: Genotoxicity in Salmonella typhimurium TA98 assessed as number of revertants per plate at 5000 ug/plate in absence of rat liver S9 fraction by Ames test (reference value: 14 +/- 6); type: toxicity; details: salmonella enterica subsp. enterica serovar typhimurium
Salmonella typhimurium [8] = experiment: Genotoxicity in Salmonella typhimurium TA1537 assessed as number of revertants per plate at 50 ug/plate in presence of rat liver S9 fraction by Ames test (reference value: 11 +/- 4); type: toxicity; details: salmonella enterica subsp. enterica serovar typhimurium
[9] = Volume of distribution at steady state in Beagle dog at 5 mg/kg, iv by HPLC/MS analysis; type: ADME, organism-based, Canis lupus familiaris; details: in vivo, read-out: Vdss
Lymphocyte [10] = experiment: Genotoxicity in human lymphocytes assessed as replication index at 80 ug/mL after 28 hrs in absence of rat liver S9 fraction by micronucleus assay relative to control; type: toxicity, cell-based
How it was run: (§2)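 Human lymphocytes exposed for 3 h with or without rat liver S9, or 28 h without S9, with 1% DMSO as vehicle control. Replication index = (binucleated + 2 × multinucleated cells)/total cells. Cytotoxicity (%) = 100 − (RI treated/RI vehicle) × 100.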

Rattus norvegicus [11] = experiment: Genotoxicity in rat assessed as micronucleated polychromatic erythrocytes in bone marrow at 2000 mg/kg administered via oral gavage measured after 24 hrs post dose by micronucleus assay (reference value: 0.07 +/- 0.05%); type: toxicity, organism-based; details: in vivo
Lymphocyte [12] = experiment: Genotoxicity in human lymphocytes assessed as replication index at 80 ug/mL after 3 hrs in presence of rat liver S9 fraction by micronucleus assay relative to control; type: toxicity, cell-based; details: s9, 3 h; how it was run: as §2
Salmonella typhimurium [13] = experiment: Genotoxicity in Salmonella typhimurium TA100 assessed as number of revertants per plate at 150 ug/plate in absence of rat liver S9 fraction by Ames test (reference value: 154 +/- 9); type: toxicity; details: salmonella enterica subsp. enterica serovar typhimurium
Lymphocyte [14] = experiment: Genotoxicity in human lymphocytes assessed as replication index at 160 ug/mL after 3 hrs in presence of rat liver S9 fraction by micronucleus assay relative to control; type: toxicity, cell-based; details: s9, 3 h; how it was run: as §2
Salmonella typhimurium [15] = experiment: Genotoxicity in Salmonella typhimurium TA1537 assessed as number of revertants per plate at 5000 ug/plate in absence of rat liver S9 fraction by Ames test (reference value: 19 +/- 9); type: toxicity; details: salmonella enterica subsp. enterica serovar typhimurium
[16] = AUC (0 to infinity) in Sprague-Dawley rat at 5 mg/kg, po via gavage by HPLC/MS analysis; type: ADME, organism-based; design: dose 5 mg/kg, route oral, time infinity; details: in vivo
[17] = Tmax in Sprague-Dawley rat plasma at 5 mg/kg, po via gavage by HPLC/MS analysis; type: ADME, organism-based
Salmonella typhimurium [18] = experiment: Genotoxicity in Salmonella typhimurium TA100 assessed as number of revertants per plate at 500 ug/plate in absence of rat liver S9 fraction by Ames test (reference value: 154 +/- 9); type: toxicity; details: salmonella enterica subsp. enterica serovar typhimurium
Plasmodium falciparum [19] = experiment: Antimalarial activity against Plasmodium falciparum D6 infected in human erythrocytes assessed as reduction in [3H]-hypoxanthine incorporation preincubated for 24 hrs followed by [3H]-hypoxanthine addition measured after 24 hrs by scintillation counting method; type: functional, cell-based
Plasmodium falciparum [20] = experiment: Antimalarial activity against Plasmodium falciparum K1 infected in human erythrocytes assessed as reduction in [3H]-hypoxanthine incorporation preincubated for 24 hrs followed by [3H]-hypoxanthine addition measured after 24 hrs by scintillation counting method; type: functional, cell-based
Salmonella typhimurium [21] = experiment: Genotoxicity in Salmonella typhimurium TA98 assessed as number of revertants per plate at 1.5 ug/plate in absence of rat liver S9 fraction by Ames test (reference value: 14 +/- 6); type: toxicity; details: salmonella enterica subsp. enterica serovar typhimurium
Escherichia coli [22] = experiment: Genotoxicity in Escherichia coli WP2uvrA assessed as number of revertants per plate at 15 ug/plate in presence of rat liver S9 fraction by Ames test (reference value: 42 +/- 6); type: toxicity
Rattus norvegicus [23] = experiment: Genotoxicity in rat assessed as micronucleated polychromatic erythrocytes in bone marrow at 1000 mg/kg administered via oral gavage measured after 24 hrs post dose by micronucleus assay (reference value: 0.07 +/- 0.05%); type: toxicity, organism-based; details: in vivo
Escherichia coli [24] = experiment: Genotoxicity in Escherichia coli WP2uvrA assessed as number of revertants per plate at 5000 ug/plate in presence of rat liver S9 fraction by Ames test (reference value: 42 +/- 6); type: toxicity
Escherichia coli [25] = experiment: Genotoxicity in Escherichia coli WP2uvrA assessed as number of revertants per plate at 1.5 ug/plate in presence of rat liver S9 fraction by Ames test (reference value: 42 +/- 6); type: toxicity
[26] = Terminal half life in Beagle dog at 5 mg/kg, po via gavage by HPLC/MS analysis; type: ADME, organism-based, Canis lupus familiaris; details: in vivo, read-out: beta t1/2 (converted)
How it was run: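 Female CD-1 mice, male SD rats or beagle dogs given 5 mg/kg by iv injection or oral gavage. Formulation was PEG300/propylene glycol/water 55/25/20, pH 6. Blood samples analysed by HPLC–MS/MS; parameters include AUC0-inf extrapolated to infinity and terminal half-life.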

[27] = Terminal half life in Sprague-Dawley rat at 5 mg/kg, iv by HPLC/MS analysis; type: ADME, organism-based; details: in vivo, read-out: beta t1/2 (converted)
Salmonella typhimurium [28] = experiment: Genotoxicity in Salmonella typhimurium TA1535 assessed as number of revertants per plate at 5 ug/plate in presence of rat liver S9 fraction by Ames test (reference value: 10); type: toxicity; details: salmonella enterica subsp. enterica serovar typhimurium
Salmonella typhimurium [29] = experiment: Genotoxicity in Salmonella typhimurium TA98 assessed as number of revertants per plate at 1.5 ug/plate in presence of rat liver S9 fraction by Ames test (reference value: 19 +/- 8); type: toxicity; details: salmonella enterica subsp. enterica serovar typhimurium
[30] = AUC (0 to infinity) in Beagle dog at 5 mg/kg, po via gavage by HPLC/MS analysis; type: ADME, organism-based, Canis lupus familiaris; design: dose 5 mg/kg, time infinity, route oral; details: in vivo

Cc1c(Oc2cnc(C(=O)NC(C)CO)cn2)ccc2c1B(O)OC2 (stereo not given)
survival at 1 mg/kg (Plasmodium berghei [1]): 20%

Cc1c(Oc2cnc(C(=O)N3CC(O)(C(C)C)C3)cn2)ccc2c1B(O)OC2
survival at 11 mg/kg (Plasmodium berghei [2]): 0%
survival at 100 mg/kg (Plasmodium berghei [3]): 80%

Cc1c(Oc2cnc(C(=O)N3CC(C)(O)C3)cn2)ccc2c1B(O)OC2
Activity (Salmonella typhimurium [4]): 7
Activity (Salmonella typhimurium [5]): 154
IC50 (Plasmodium falciparum [6]): 63 nM
Activity (Salmonella typhimurium [7]): 9
Activity (Salmonella typhimurium [8]): 9
Vd [9]: 0.29 L/kg
Activity (Lymphocyte [10]): 7%
Activity (Rattus norvegicus [11]): 0.09%
Activity (Lymphocyte [12]): 1%
Activity (Salmonella typhimurium [13]): 148
Activity (Lymphocyte [14]): 8%
Activity (Salmonella typhimurium [15]): 10
AUC(0-inf) [16]: 20.8 µg·h/mL
Tmax [17]: 3.5 h
Activity (Salmonella typhimurium [18]): 155
IC50 (Plasmodium falciparum [19]): 62 nM
IC50 (Plasmodium falciparum [20]): 62 nM
Activity (Salmonella typhimurium [21]): 15
Activity (Escherichia coli [22]): 50
Activity (Rattus norvegicus [23]): 0.08%
Activity (Escherichia coli [24]): 34
Activity (Escherichia coli [25]): 39
half-life [26]: 9.5 h
half-life [27]: 4.6 h
Activity (Salmonella typhimurium [28]): 16
Activity (Salmonella typhimurium [29]): 20
AUC(0-inf) [30]: 214 µg·h/mL
